Reference: ChEMBL document CHEMBL4425095, “Novel Cephalosporins Selectively Active on Nonreplicating Mycobacterium tuberculosis” (J Med Chem, 2016)
In brackets after ≈: the same amount, converted by molar mass. Activity calls are given as the source filed them. The calls are words filed in the database; no cut-off is given here.

Tests used:
[1] = system: Mycobacterium tuberculosis; assay: Potentiation of meropenem-induced bactericidal activity against wild-type replicating Mycobacterium tuberculosis H37Rv assessed as decrease in MIC90 relative to control; assay type: functional
[2] = system: Pseudomonas aeruginosa; assay: Antibacterial activity against replicating Pseudomonas aeruginosa measured at OD580 = 0.01; assay type: functional
How it was run: (§1)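 Replicating organisms in the paper's earlier-described bacteriologic medium; 200 μL of cells at OD580 0.01 exposed to DMSO vehicle or drug in 96-well plates; growth read by optical density.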

[3] = Half life in human plasma at 1 ug/ml by LC-MS analysis; assay type: ADME, cell-free
[4] = Solubility of compound in pH 7.4 solution measured after shaking for 4 hrs; assay type: physicochemical
How it was run: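 Solubility at pH 7.4 determined after shaking at room temperature for 4 h.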

[5] = system: Mycobacterium tuberculosis; assay: Bactericidal activity against wild-type non-replicating Mycobacterium tuberculosis H37Rv assessed as log reduction in CFU incubated for 7 days measured at OD580 = 0.1 in presence of 0.5 mM NaNO2 by charcoal agar resazurin assay; assay type: functional, organism-based
How it was run: (§2)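 Nonreplicating wild-type H37Rv at OD580 0.1 or 0.01 treated 7 days with or without 0.5 mM NaNO2. 10 μL spotted onto 7H11-OADC-charcoal agar and incubated 7–10 days at 37 °C. Developed with Alamar blue:Tween80 1:1 for 1 h; fluorescence read at ex 530/em 590. Complete loss of fluorescence taken as ≥2–3 log10 CFU reduction.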

[6] = system: Mycobacterium tuberculosis; assay: Bactericidal activity against wild-type non-replicating Mycobacterium tuberculosis H37Rv assessed as log reduction in CFU at 0.7 to 0.8 ug/ml incubated for 7 days measured at OD580 = 0.01 by charcoal agar resazurin assay; assay type: functional
How it was run: (§3)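 Nonreplicating wild-type H37Rv at OD580 0.01 exposed to compound for 7 days. Survivors serially diluted in PBS-tyloxapol and plated on 7H11-OADC agar; colonies counted at ~3 weeks. Limit of detection 1 colony from 10 μL undiluted sample; triplicates, one of two experiments.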

[7] = system: Staphylococcus aureus; assay: Antibacterial activity against replicating Staphylococcus aureus measured at OD580 = 0.01; assay type: functional; how it was run: as §1
[8] = system: Mycobacterium tuberculosis; assay: Bactericidal activity against wild-type non-replicating Mycobacterium tuberculosis H37Rv assessed as log reduction in CFU at 3 to 10 ug/ml incubated for 7 days measured at OD580 = 0.01 by charcoal agar resazurin assay; assay type: functional; how it was run: as §3
[9] = system: Mycobacterium tuberculosis; assay: Bactericidal activity against wild-type non-replicating Mycobacterium tuberculosis H37Rv assessed as drug tolerance development at 3 to 10 ug/ml incubated for 7 days measured at OD580 = 0.01 by charcoal agar resazurin assay; assay type: functional, organism-based
[10] = Stability of compound in pH 12 solution assessed as parent compound remaining incubated for 4 hrs at 37 degC; assay type: physicochemical; conditions: read-out: Stability
How it was run: (§4)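 Percent parent compound remaining after 4 h incubation at 37 °C at the stated pH.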

[11] = system: Escherichia coli; assay: Antibacterial activity against replicating Escherichia coli measured at OD580 = 0.01; assay type: functional; how it was run: as §1
[12] = Stability of compound in pH 2 solution assessed as parent compound remaining incubated for 4 hrs at 37 degC; assay type: physicochemical; conditions: read-out: Stability; how it was run: as §4
[13] = Stability in mouse liver microsomes assessed as compound metabolism up to 60 mins; assay type: ADME, Microsome; conditions: 1 h
How it was run: (§5)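 Mouse and human liver microsomal stability run by a contract lab in triplicate.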

[14] = system: Mycobacterium tuberculosis; assay: Bactericidal activity against wild-type non-replicating Mycobacterium tuberculosis H37Rv infected in recombinant mouse IFN-gamma stimulated C57BL6 mouse primary BMDM assessed as log reduction in CFU at 100 ug/ml incubated for 3 days by charcoal agar resazurin assay; assay type: functional
How it was run: (§6)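 Bone marrow macrophages (~1×10^5) from 8-week female C57Bl6 mice grown in DMEM/10% FBS/10% L-cell medium, with or without 50 ng/mL mouse IFNγ. Infected with H37Rv at MOI 1–5 for 4 h, washed, then given 100 μg/mL compound in 1% DMSO for 3 or 4 days. Lysed in 0.5% Triton X-100, CFU counted on 7H11-OADC agar; morphology observed.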

[15] = Half life in human liver microsomes; assay type: ADME, Microsome; how it was run: as §5
[16] = Permeability of compound by PAMPA; assay type: ADME; conditions: read-out: permeability
How it was run: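 PAMPA membrane permeability by a contract lab; reported as mean Pe (10^-6 cm/s) and log Pe.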

[17] = Stability in pH 5 non-replicating medium containing 0.5 mM NaNO2 assessed as parent compound remaining at 5 to 50 ug/ml at 37 degC measured every 12 hrs up to 144 hrs by LC-MS analysis; assay type: physicochemical; conditions: buffer
How it was run: (§7)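 Compound at 50 μg/mL in cell-free PBS pH 7.4, or nonreplicating medium pH 5.0 (BSA, tyloxapol, lysine, pantothenate omitted) with or without 0.5 mM NaNO2. Poorly soluble compounds at 5 μg/mL in 50:50 acetonitrile mixtures, pH readjusted to 5.0.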

[18] = Half life in mouse liver microsomes; assay type: ADME, Microsome; how it was run: as §5
[19] = system: Mycobacterium tuberculosis; assay: Bactericidal activity against wild-type non-replicating Mycobacterium tuberculosis H37Rv incubated for 7 days measured at OD580 = 0.01 in absence of NaNO2 by charcoal agar resazurin assay; assay type: functional, organism-based; how it was run: as §2
[20] = system: Candida albicans; assay: Antifungal activity against replicating Candida albicans measured at OD580 = 0.01; assay type: functional; how it was run: as §1
[21] = system: BMDM; assay: Cytotoxicity against C57BL6 mouse primary BMDM infected with wild-type non-replicating Mycobacterium tuberculosis H37Rv assessed as cell morphological changes at 100 ug/ml after 3 days; assay type: cell-based; conditions: 72 h; how it was run: as §6
[22] = system: Mycolicibacterium smegmatis; assay: Antibacterial activity against replicating Mycobacterium smegmatis measured at OD580 = 0.01; assay type: functional; how it was run: as §1
[23] = Stability of compound in pH 7 solution assessed as parent compound remaining incubated for 4 hrs at 37 degC; assay type: physicochemical
[24] = Stability in CD-1 mouse plasma assessed as drug transformation at 1 ug/ml measured at <5 mins by LC-MS analysis; assay type: ADME, cell-free
[25] = Intrinsic clearance in human liver microsomes assessed per mg protein measured up to 60 mins; assay type: ADME, Microsome; conditions: 1 h; how it was run: as §5
[26] = Cytotoxicity against human HepG2 cells assessed as reduction in cell viability after 2 days by Celltiter-Glo reagent based assay; conditions: read-out: LD50
How it was run: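 HepG2 cells in DMEM with 10% FBS, pyruvate, glutamine and nonessential amino acids. Seeded at 3000 cells/well and exposed 2 days to compound or vehicle (≤1% DMSO final). Reported as LD50.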

[27] = system: Mycobacterium tuberculosis; assay: Bactericidal activity against wild-type non-replicating Mycobacterium tuberculosis H37Rv assessed as log reduction in CFU incubated for 7 days measured at OD580 = 0.01 in presence of 0.5 mM NaNO2 by charcoal agar resazurin assay; assay type: functional, organism-based; how it was run: as §2
[28] = system: BMDM; assay: Cytotoxicity against C57BL6 mouse primary BMDM infected with wild-type non-replicating Mycobacterium tuberculosis H37Rv assessed as cell morphological changes at 100 ug/ml after 4 days; assay type: cell-based; conditions: 96 h; how it was run: as §6
[29] = Stability in pH 7.4 phosphate buffer solution assessed as parent compound remaining at 5 to 50 ug/ml at 37 degC measured every 12 hrs up to 144 hrs by LC-MS analysis; assay type: physicochemical; how it was run: as §7
[30] = Stability in pH 5 non-replicating medium assessed as parent compound remaining at 5 to 50 ug/ml at 37 degC measured every 12 hrs up to 144 hrs by LC-MS analysis; assay type: physicochemical; conditions: buffer; how it was run: as §7
[31] = system: Mycobacterium tuberculosis; assay: Bactericidal activity against wild-type non-replicating Mycobacterium tuberculosis H37Rv assessed as reduction in CFU at 0.1 to 100 ug/ml incubated for 7 days measured at OD580 = 0.01 in presence of beta-lactamase inhibitor clavulanate by charcoal agar resazurin assay; assay type: functional, organism-based
[32] = system: Mycobacterium tuberculosis; assay: Bactericidal activity against wild-type non-replicating Mycobacterium tuberculosis H37Rv infected in recombinant mouse IFN-gamma stimulated C57BL6 mouse primary BMDM assessed as log reduction in CFU at 100 ug/ml incubated for 4 days by charcoal agar resazurin assay; assay type: functional; how it was run: as §6
[33] = system: Mycobacterium tuberculosis; assay: Bactericidal activity against wild-type replicating Mycobacterium tuberculosis H37Rv assessed as reduction in CFU in presence of beta-lactamase inhibitor clavulanate; assay type: functional, organism-based
[34] = system: Mycobacterium tuberculosis; assay: Bactericidal activity against wild-type non-replicating Mycobacterium tuberculosis H37Rv at 1 to 100 ug/ml incubated for 7 days measured at OD580 = 0.1 in presence of 0.06 to 1 mM NaNO2; assay type: functional, organism-based
How it was run: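 Wild-type H37Rv resuspended at OD580 0.1 in nonreplicating medium with NaNO2 at 0–1 mM, one plate per nitrite level. Exposed to compound for 7 days, then standard outgrowth assay to estimate survivors.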

| SMILES | MIC90 [2] | t1/2 [3] | solubility at 4 h [4] | Activity [5] | Activity [6] | MIC90 [7] | LCK [8] | Activity [9] | remaining at 4 h [10] | MIC90 [11] | remaining at 4 h [12] | Stability [13] | t1/2 [15] | Papp [16] | Stability [17] | t1/2 [18] | Activity [19] | MIC90 [20] | MIC90 [22] | Stability [24] | also measured |
| --- | --- | --- | --- | --- | --- | --- | --- | --- | --- | --- | --- | --- | --- | --- | --- | --- | --- | --- | --- | --- | --- |
| O=C(O)[C@H]1/C(=C/CO)O[C@@H]2CC(=O)N21 [CLAVULANIC ACID] | – | – | – | – | – | – | – | – | – | – | – | – | – | – | – | – | – | – | – | – | fold change (FC) [1]: 4 |
| CC1=C(c2nc(C)no2)N2C(=O)[C@@H](NC(=O)COc3ccccc3)[C@H]2SC1 | > 100 µg/mL | 2 to 3 h | 83.7 to 84 µM (≈ 32.3 to 32.5 µg/mL) | Dose-dependent effect | 2 deltalog10CFU/ml | > 100 µg/mL | >=3.4 | Active | 0% | > 100 µg/mL | 100 to 102% | Unstable | 76.3 min | 13.4 ×10⁻⁶ cm/s | Stable | < 5 min | Active | > 100 µg/mL | > 100 µg/mL | Unstable | Activity [14]: 1 - 2 deltalog10CFU/ml; Activity [21]: Non-Toxic; remaining at 4 h ([23]; pH 7 solution, pH 7, read-out: Stability): 101%; CLH [25]: 9.13 µL/min; CC50 at 48 h [26]: > 100 µg/mL; Activity [27]: Dose-dependent effect |
| CCCOC(=O)C1=C(C)CS[C@@H]2[C@H](NC(=O)COc3ccccc3)C(=O)N12 | > 100 µg/mL | 2 to 3 h | 22.7 to 23 µM (≈ 8.86 to 8.98 µg/mL) | Dose-dependent effect | 2 deltalog10CFU/ml | > 100 µg/mL | >=3.4 | Active | 0% | > 100 µg/mL | 100 to 110% | Unstable | 86.1 min | 7.28 ×10⁻⁶ cm/s | 100% | < 5 min | Active | > 100 µg/mL | > 100 µg/mL | Unstable | Activity [28]: Non-Toxic; Stability [29]: 80%; Stability [30]: 100%; Activity [31]: Active; Activity [32]: 1 - 2 deltalog10CFU/ml; Activity [33]: inactive; Stability ([23]; buffer, pH 7, 4 h): 133%; CLH [25]: 8.07 µL/min; Activity [34]: Active; CC50 at 48 h [26]: 75.7 to 100 µg/mL (≈ 194 to 256 µM); Activity [27]: Dose-dependent effect |
